Shown are actives, neighbours in structure and some others; about 3.5% of the full set was active somewhere.
RGS4 inh – RGS4 inhibitors, primary screen, cell-based, HEK293 M3R inducible RGS4, calcium flux; Regulator of G-protein signaling 4 (Homo sapiens), P49798; Fluo-4 calcium flux; stronger effect = higher value; triggered by carbachol at its EC20; B-score at 10 µM; 0.45% of 310,000 active;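 active means B-score, a plate-corrected calcium signal, over three deviations above library mean, with baseline fluorescence within five deviations of library mean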;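 further: RGS4 expression induced by doxycycline in cells with stable M3 receptor; B-score is computed from the integrated fluorescence ratio over baseline after carbachol; higher B-score means a larger calcium signal and so more RGS4 inhibition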
Target sequence (P49798 whole entry, looked up): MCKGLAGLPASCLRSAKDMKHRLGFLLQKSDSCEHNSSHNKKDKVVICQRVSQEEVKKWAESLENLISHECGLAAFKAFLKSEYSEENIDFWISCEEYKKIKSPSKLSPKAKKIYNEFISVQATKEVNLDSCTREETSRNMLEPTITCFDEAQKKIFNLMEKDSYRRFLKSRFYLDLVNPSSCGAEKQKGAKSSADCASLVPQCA
MrgX1 agonist – agonists of human MrgX1 receptor, primary screen, HEK293 cells, Fluo-4 calcium flux | 0.44% of 310,000 active | B-score at 10 µM | Fluo-4 calcium fluorescence, agonist mode; stronger effect = higher value | Mas-related G-protein coupled receptor member X1 (Homo sapiens), Q96LB2 | AID 588627, 2011;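 active means calcium response B-score plate-corrected fluorescence ratio at least 3 library SD, with starting fluorescence B-score inside 5 SD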
Target sequence (Q96LB2 whole entry, looked up): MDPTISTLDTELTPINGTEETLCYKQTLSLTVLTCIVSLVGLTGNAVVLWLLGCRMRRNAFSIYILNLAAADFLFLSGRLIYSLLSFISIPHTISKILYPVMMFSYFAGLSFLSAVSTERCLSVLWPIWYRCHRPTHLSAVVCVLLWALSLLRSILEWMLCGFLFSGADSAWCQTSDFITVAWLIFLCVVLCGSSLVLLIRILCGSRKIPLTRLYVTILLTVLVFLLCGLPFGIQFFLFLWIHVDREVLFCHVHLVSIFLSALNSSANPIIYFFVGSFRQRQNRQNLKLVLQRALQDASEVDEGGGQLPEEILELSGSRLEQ
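Material: HEK293 cells stably expressing human MrgX1 receptor | Quantity: 15,000 cells per well | Times: Cells plated overnight, dye loaded 0.5 h 37 °C, 0.5 h room temperature | Measured by: Kinetic Fluo-4 NW fluorescence of intracellular calcium | Control set: Positive and negative controls per plate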
MrgX1 allo act – positive allosteric modulators of MrgX1, primary screen, HEK293 cells, Fluo-4 calcium flux; 0.63% of 310,000 active; Mas-related G-protein coupled receptor member X1 (Homo sapiens), Q96LB2; FDSS; stronger effect = higher value; B-score at 10 µM; AID 588675, 2011;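 active means plate-corrected calcium response at least 3 library SD above typical, normal starting fluorescence, not activating the receptor alone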;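 further: compound read alongside a low EC10 to EC30 dose of BAM8-22 agonist; peak minus trough fluorescence over baseline measured at the second addition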
RGS4 pot – RGS4 potentiators or activators, primary screen, cell-based, HEK293 M3R inducible RGS4, calcium flux; carbachol calcium flux Fluo4; stronger effect = lower value; B-score at 10 µM; 0.92% of 310,000 active; AID 463111, 2010;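 active means B-score of the integrated calcium signal more than 4 SD below the library mean, with starting fluorescence not abnormally high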;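 further: negative B-score means reduced calcium response which marks RGS4 activation or potentiation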
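Assay system: HEK293 FlpIn-TREx cells, stable M3R, doxycycline-inducible RGS4 / Probe or stimulus: carbachol, ECmax concentration / Times: overnight RGS4 induction, 30 min dye load 37 °C, 20 min compound RT / Signal: kinetic calcium fluorescence imaging with Fluo4-AM dye, 2 µM / Measure: Agonist-evoked peak-minus-minimum fluorescence over baseline, integrated ratio, B score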
MrgX1 antag – antagonists of human MrgX1 receptor, primary screen, HEK293 cells, Fluo-4 calcium flux. BAM8-22 antagonism; stronger effect = lower value. AID 588676, 2011. B-score at 10 µM. 1.3% of 310,000 active. Mas-related G-protein coupled receptor member X1 (Homo sapiens), Q96LB2;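 active means calcium-response B-score plate-corrected more than 3 library SD below zero, starting fluorescence within 5 deviations, no agonist response on first addition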;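 further: peak minus trough fluorescence over baseline after final BAM8-22 challenge near maximal dose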
Numbers without * were called inactive; i = inactive; . = no result given.

SMILES	RGS4 inh	MrgX1 agonist	MrgX1 allo act	RGS4 pot	MrgX1 antag
COc1ccc(CNC(=O)C[C@H]2C(=O)N(C3CCCCC3)C[C@@H]2Cc2ccccc2)cc1	i	i	i	i	i
CCCCOCCCNC(=O)c1ccc([N+](=O)[O-])c(C)c1	i	i	i	i	i
C/C(=N\NC(=O)c1cc(-c2cccc(OC(C)C)c2)nc2ccccc12)c1cccnc1	i	i	i	-9*	i
O=[N+]([O-])/C=C/c1c(OCc2ccccc2)ccc2ccccc12	13*	i	i	i	i
Cn1nc(C(=O)Nc2ccccc2N2CCCC2)c2ccccc2c1=O	i	i	12*	i	i
Cc1cc(C)c(C(N)=O)c(Nc2cccc(Cl)c2C)n1	i	i	i	i	i
CN1C2CCC1/C(=C\c1ccccc1)C(=O)/C2=C\c1ccccc1	i	i	12*	i	i
c1ccc(COc2ccc(CNCc3cccs3)cc2)cc1	i	i	i	-8.3*	i
CC1=CC2=NC(=O)/C(=C/c3coc4ccc(Cl)cc4c3=O)C(=N)N2O1	i	i	i	-7.1*	i
CC(=O)Nc1cccc(-c2nc3ccccc3[nH]2)c1	i	i	i	i	i
OCC1(Cc2ccc(Cl)cc2)CCN(Cc2ccc(Oc3ncccn3)cc2)CC1	i	i	i	i	i
Cc1cc(C)c(O)c(-c2n[nH]c3c2C(c2cccc(O)c2)N(Cc2ccco2)C3=O)c1 (stereo unspecified)	i	i	i	i	i
CC1(C)Cc2c(sc3c2c(=N)n(Cc2ccco2)c(=O)n3Cc2ccc(F)cc2)CO1	.	i	i	.	-4.6*
N#Cc1c(NCCN)nc(-c2ccco2)c2c1CCCC2	i	i	i	i	i
COc1ccc(C2=NS(=O)(=O)N(C)C(C(=O)NCc3ccc(F)cc3)=C2)cc1OC	i	i	i	i	i
Cc1sc(NC(=O)c2ccco2)nc1-c1ccc2c(c1)CC(C)N2C(=O)C1CC1 (stereo unspecified)	i	i	i	-7.1*	i
CC1(C)Cc2c(C#N)c(NCc3ccco3)nc(-c3ccco3)c2CO1	i	i	i	i	i
COc1cccc(/C=N/NC(=O)CSc2nnc(C)n2-c2ccccc2)c1OC	i	i	i	i	i
CC(=O)O[C@@H]1C[C@H]2C(C)(C)C(=O)C=C[C@]2(C)[C@H]2CC[C@@]3(C)[C@H](c4ccoc4)OC(=O)[C@H]4O[C@]43[C@@]21C	i	i	9.8*	i	i
CC(/C=N/NC(=O)c1ccc2nc(C)[nH]c2c1)=C\c1ccccc1	i	i	6.7*	i	i
C/C(=N\NC(=O)c1cccc([N+](=O)[O-])c1)c1cccs1	i	i	13*	i	i
Cc1nc2nc(SCC(=O)c3ccc([N+](=O)[O-])cc3)[nH]c2cc1Br	i	i	i	i	i
COc1ccc(C2Nc3ccccc3C(=O)N2c2ccc(C)cc2)cc1Cn1nnc2ccccc21 (stereo unspecified)	i	i	23*	i	i
CC(=O)c1cccc(N2C(=NC(=O)C3CC3)SC3CS(=O)(=O)CC32)c1 (stereo unspecified)	i	i	i	i	i
CN1C(=O)C2(c3ccccc31)C1CCCC=C1C(C#N)=C(N)C2(C#N)C#N (stereo unspecified)	.	i	6.7*	.	i
SMILES	RGS4 inh	MrgX1 agonist	MrgX1 allo act	RGS4 pot	MrgX1 antag
Cc1ccc(NN2C(=O)C=C(c3ccc(Cl)cc3)C2=O)cc1	i	i	i	i	i
O=[N+]([O-])c1cccc(NC(=S)N2CCN(c3ccccn3)CC2)c1	i	i	i	i	i
Cc1cc(C)cc(-n2c(C)cc(/C=C3\C(=N)N4N=C(CC(C)C)SC4=NC3=O)c2C)c1	i	i	i	-7.8*	i
S=C(NCCc1ccccc1)NN=C1CCCCCC1	i	i	7.4*	i	i
CCOc1ccc(NC(=O)CSc2nnc(CCNC(=O)c3ccc(OC)cc3)n2C)cc1	i	i	i	i	-6.3*
CCc1nnc(NC(=O)c2cccc(C(=O)Nc3nnc(CC)s3)n2)s1	i	i	27*	i	i
CCOC(=O)c1[nH]c2ccc(Br)cc2c1NC(=O)CCN1CCCC(C)C1 (stereo unspecified)	i	i	i	-8.6*	i
COc1ccc(CNC(=O)Cn2nnc(-c3ccc(NC(=O)C4CCCCC4)cc3)n2)cc1	i	i	i	i	i
CC1(NC(=O)CCc2nc3ccccc3c(=O)[nH]2)CCS(=O)(=O)C1 (stereo unspecified)	i	i	i	i	i
CN1CCc2c(sc3nc(SCC(N)=O)n(-c4ccccc4)c(=O)c23)C1	i	i	i	i	i
CO/N=C/C(c1ncc(C(F)(F)F)cc1Cl)S(=O)(=O)c1ccccc1 (stereo unspecified)	i	i	i	i	-8.2*
N#Cc1c(-c2ccccc2Cl)cc(-c2ccccc2)nc1Br	i	i	i	-7.3*	i
CC(C)(C)NC(=O)C(c1ccncc1)N(C(=O)Cn1nnc(-c2ccc(F)cc2)n1)c1ccc(F)cc1 (stereo unspecified)	i	i	i	i	-5.6*
COc1ccccc1Oc1ccc(S(=O)(=O)N2CCCCC2)cc1NC(=O)CCNC(C)=O	i	i	i	i	i
CCCSc1cc(N2CCN(C)CC2)nc(-c2ccc(OC)cc2)n1	i	i	i	i	i
CCOC(=O)c1ccc2ncc(C(=O)OCC)c(Nc3ccc(N4CCOCC4)cc3)c2c1	i	i	i	-7.5*	i
CC1=C(C(N)=O)C(c2ccc(Cl)cc2)n2nc(CCCO)nc2N1 (stereo unspecified)	i	i	i	i	i
O=C(NCCC(=O)N1CCCC(C(F)(F)F)C1)c1ccccc1Cl (stereo unspecified)	i	i	i	i	i
CC1=[N+](C)N(c2ccccc2)C(=O)C1N=Cc1c(Cl)cccc1Cl (stereo unspecified)	i	31*	i	i	i
CN(C)/C=C/C(=C\C(=O)C(F)(F)F)Nc1ccc(C(F)(F)F)cc1	i	i	i	i	i
COc1ccc(C(=O)Nc2cc(C(C)=O)c(/C=C/N(C)C)oc2=O)cc1	i	i	i	i	-5.3*
C=CCNC(=O)c1cc(-c2cccnc2)nc2ccccc12	i	i	i	i	i

Screens as filed in PubChem BioAssay.
